According to ChEMBL document CHEMBL1153878, “Hansch analysis of veratric acid derivatives as antimicrobial agents” (2009):
Values after ≈ are worked out from the molar mass of the structure shown.

Tests used:
Type in all cases: functional
Staphylococcus aureus = assay: Antibacterial activity against Staphylococcus aureus MTCC 1430 by serial dilution method; parameters: -logMIC: scale not given here; details: for MIC: Staphylococcus aureus, MTCC 1430, read-out: MIC
Procedure, shortened: (§1)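 Tube serial dilution in 1 ml sterile double strength nutrient broth I.P., test range […] per ml. Inoculum: […] of a saline suspension at 10⁵ cfu/ml from a fresh 24-h culture, grown in double strength nutrient broth at 37 ± 1 °C. […] Exact MIC refined by further dilution of the stock.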

Bacillus subtilis = assay: Antibacterial activity against Bacillus subtilis MTCC 2423 by serial dilution method; parameters: -logMIC: unit not given here; details: for MIC: Bacillus subtilis, MTCC 2423, read-out: MIC; procedure, shortened: as §1
Escherichia coli = assay: Antibacterial activity against Escherichia coli MTCC 739 by serial dilution method; parameters: -logMIC: scale not given here; details: for MIC: Escherichia coli, MTCC 739, read-out: MIC; procedure, shortened: as §1
Candida albicans = assay: Antifungal activity against Candida albicans MTCC 227 by serial dilution method; parameters: -logMIC: unit not given here; details: for MIC: Candida albicans, MTCC 227, read-out: MIC
Aspergillus niger = assay: Antifungal activity against Aspergillus niger MTCC 2425 by serial dilution method; parameters: -logMIC: scale not given here; details: for MIC: Aspergillus niger, MTCC 2425, read-out: MIC

Row | Compound | MIC (Staphylococcus aureus) [µg/mL] | MIC (Bacillus subtilis) [µg/mL] | MIC (Escherichia coli) [µg/mL] | MIC (Candida albicans) [µg/mL] | MIC (Aspergillus niger) [µg/mL] | -logMIC (Staphylococcus aureus) | -logMIC (Bacillus subtilis) | -logMIC (Escherichia coli) | -logMIC (Candida albicans) | -logMIC (Aspergillus niger)
1 | CNC(=O)c1ccc(OC)c(OC)c1 | 22 (≈ 113 µM) | 13 (≈ 66.6 µM) | 17 (≈ 87.1 µM) | 13 (≈ 66.6 µM) | 12.5 (≈ 64 µM) | 0.95 | 1.18 | 1.05 | 1.28 | 1.18
2 | COc1ccc(C(=O)N2CCOCC2)cc1OC | 21 (≈ 83.6 µM) | 13 (≈ 51.7 µM) | 17 (≈ 67.7 µM) | 11 (≈ 43.8 µM) | 12 (≈ 47.8 µM) | 1.08 | 1.28 | 1.17 | 1.37 | 1.33
3 | CCCCCOC(=O)c1ccc(OC)c(OC)c1 | 20 (≈ 79.3 µM) | 12.5 (≈ 49.5 µM) | 20 (≈ 79.3 µM) | 20 (≈ 79.3 µM) | 20 (≈ 79.3 µM) | 1.1 | 1.31 | 1.1 | 1.1 | 1.1
4 | COc1ccc(C(=O)Nc2ccc(Br)cc2)cc1OC | 19 (≈ 56.5 µM) | 13 (≈ 38.7 µM) | 19 (≈ 56.5 µM) | 15 (≈ 44.6 µM) | 12.5 (≈ 37.2 µM) | 1.25 | 1.4 | 1.25 | 1.34 | 1.44
5 | CCCOC(=O)c1ccc(OC)c(OC)c1 | 24 (≈ 107 µM) | 14 (≈ 62.4 µM) | 12.5 (≈ 55.7 µM) | 18 (≈ 80.3 µM) | 14 (≈ 62.4 µM) | 0.98 | 1.2 | 1.25 | 1.1 | 1.2

The remaining compounds from weak to strong by MIC (Staphylococcus aureus), led by results:

Row | MIC (Staphylococcus aureus) [µg/mL] | MIC (Bacillus subtilis) [µg/mL] | MIC (Escherichia coli) [µg/mL] | MIC (Candida albicans) [µg/mL] | MIC (Aspergillus niger) [µg/mL] | Compound | -logMIC (Staphylococcus aureus) | -logMIC (Bacillus subtilis) | -logMIC (Escherichia coli) | -logMIC (Candida albicans) | -logMIC (Aspergillus niger)
6 | 19 (≈ 65.1 µM) | 15 (≈ 51.4 µM) | 12 (≈ 41.1 µM) | 13.5 (≈ 46.3 µM) | 14.5 (≈ 49.7 µM) | COc1ccc(C(=O)Nc2ccc(Cl)cc2)cc1OC | 1.19 | 1.28 | 1.39 | 1.34 | 1.3
7 | 18 (≈ 69.7 µM) | 14 (≈ 54.2 µM) | 16 (≈ 61.9 µM) | 12.5 (≈ 48.4 µM) | 11.5 (≈ 44.5 µM) | COc1ccc(C(=O)Oc2ccccc2)cc1OC | 1.15 | 1.27 | 1.21 | 1.3 | 1.34
8 | 17 (≈ 81.2 µM) | 13 (≈ 62.1 µM) | 15 (≈ 71.7 µM) | 10 (≈ 47.8 µM) | 10 (≈ 47.8 µM) | COc1ccc(C(=O)N(C)C)cc1OC | 1.08 | 1.21 | 1.15 | 1.31 | 1.31
9 | 17 (≈ 62.7 µM) | 13 (≈ 47.9 µM) | 17 (≈ 62.7 µM) | 10 (≈ 36.9 µM) | 12.5 (≈ 46.1 µM) | COc1ccc(C(=O)Nc2cccc(C)c2)cc1OC | 1.2 | 1.31 | 1.2 | 1.42 | 1.35
10 | 16.5 (≈ 62 µM) | 12.5 (≈ 46.9 µM) | 16 (≈ 60.1 µM) | 13 (≈ 48.8 µM) | 14 (≈ 52.6 µM) | CCCCCCOC(=O)c1ccc(OC)c(OC)c1 | 1.2 | 1.33 | 1.22 | 1.3 | 1.28
11 | 15 (≈ 51.4 µM) | 12 (≈ 41.1 µM) | 17 (≈ 58.3 µM) | 13.5 (≈ 46.3 µM) | 13.5 (≈ 46.3 µM) | COc1ccc(C(=O)Nc2ccccc2Cl)cc1OC | 1.28 | 1.39 | 1.23 | 1.34 | 1.34
